The full list was thinned out, with hits kept by preference.
PTEN del growth = suppresses growth of cells with PTEN deletion; HCT116 PTEN-null viability, CellTiter-Glo, 60 h; hits give low values; viability, % at 10 µM; hit rate 1.2% among 140,000;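 active = viability at or below a set limit, 4 SD under the median of all tested compounds, cut at about 3.7% in these data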;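 note: PTEN knockout HCT116 line with beta catenin targeted HCT116 as companion control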
HUVEC inhibit = human endothelial cell proliferation inhibition | viability, % at 10 µM (by protocol) | hit rate 1.1% among 86,000 | HUVEC proliferation, CellTiter-Glo luminescence, 72 h; hits give low values;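 active = viability at or below 30%; inactive = viability above 30%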;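 note: 100% = median luminescence of DMSO-only cell control wells on each plate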
H69AR inhibit = growth inhibitors of human H69AR lung tumor cells; viability, % at 10 µM; hit rate 6% among 85,000; H69AR lung tumor viability, ATP luminescence, 72 h; hits give low values;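 active = viability at or below 40%; inactive = viability above 40%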;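 note: multidrug resistant small cell line overexpressing MRP-1 efflux transporter; 100% = mean luminescence of untreated control wells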
Lung fibro prol = blocks proliferation of human lung fibroblasts | AID 719 | LL 47 human lung fibroblast viability, ATP luminescence; hits give low values | viability, % at 10 µM | hit rate 1.1% among 85,000;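 active = viability at or below 50% in the single dose screen; inactive = viability above 50%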;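 note: compound exposure lasted 72 h before the ATP readout; 100% = median luminescence of untreated cell-only wells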
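Times – overnight cell rest, 72 h compound treatment at 37 °C · Test system – human lung fibroblast line LL 47, low passage · Amount – 1,150 cells in each well · Controls – cell-only wells, no compound · Doses – 0.1% DMSO in all compound wells · Measured by – CellTiter-Glo luminescence · Buffer or medium – IMEM plus 15% FBS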
HCT116 bCat-KO = beta-catenin-lacking colon tumor cell growth suppression. AID 818. viability, % at 10 µM. hit rate 1.5% among 140,000. HCT116 beta-catenin knockout viability, CellTiter-Glo, 60 h; hits give low values;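 active = viability at or under a set limit, the compound median less 4 SD, cut at about 6% in these data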;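 note: 0% = Hyamine 1622 control at 20 µM and 100% = untreated cell control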
An asterisk follows results filed as active; x = not tested or not shown.

SMILES	PTEN del growth	HUVEC inhibit	H69AR inhibit	Lung fibro prol	HCT116 bCat-KO
Cc1cc2c(cc(C(=O)OCC(=O)NCc3ccco3)n2C)s1	27	58	27*	71	25
CCc1nnc(NS(=O)(=O)c2ccc(NC(=O)/C=C/c3ccc(OC)cc3OC)cc2)s1	95	x	x	x	91
COc1ccc2c(c1)C1CC(C)(NC(=O)C1C(=O)c1ccccc1)O2 (centres undefined)	92	107	92	102	100
CC12CCC(C(=O)Nc3ccccc3Cl)(C(Br)C1=O)C2(C)C (centres undefined)	90	x	x	x	88
Cc1onc(-c2ccccc2)c1C(=O)N1CCCc2ccccc21	102	95	112	88	96
COc1ccc(OC)c(-c2nc3cc4ccccc4cc3nc2-c2ccccc2)c1	61	x	x	x	68
Nc1ccc(-c2nc3ccc([N+](=O)[O-])cc3[nH]2)cc1	81	x	x	x	80
CC(=O)N1N=C(c2ccc(C)o2)CC1c1ccc(Br)cc1 (centres undefined)	97	x	x	x	102
CCOC(=O)c1ccccc1NC(=O)CN(c1ccccc1)S(=O)(=O)N(C)C	70	81	38*	98	65
Cc1ccc2nc(/C(C#N)=C\c3cc(C)n(-c4cccc([N+](=O)[O-])c4)c3C)[nH]c2c1	51	75	58	92	42
CC1=CC(C)(C)Nc2ccc(OC(=O)CN3C(=O)CCC3=O)cc21	1.5*	x	x	x	1.0*
CC(C)c1nnc(NC(=O)c2c(O)c3cccc4c3n(c2=O)CCC4)s1	34	109	34*	67	42
Cc1cc(Cl)c(OCCCNCc2ccccc2)c(Br)c1	1.2*	x	x	x	1.5*
CCCSc1ccc2nc(NC(=O)OC)[nH]c2c1	12	45	20*	53	9
COc1ccc(CCN2C(=O)CN(Cc3ccccc3)CC2=O)cc1OC	0.1*	x	x	x	57
N#Cc1cc(-c2ccc(Cl)cc2)cn(Cc2c(Cl)cccc2Cl)c1=O	57	x	x	x	62
CCOc1cc(Br)ccc1S(=O)(=O)NCc1ccccc1	71	x	x	x	71
Cc1ccc(NC(=O)c2nnn(CC(=O)Nc3ccccc3)c2N)cc1C	77	81	25*	72	62
O=C(Nc1ccc(Cl)cc1)Nc1ccc(N2CCCC2)c(S(=O)(=O)Nc2ccccc2Cl)c1	1.8*	x	x	x	1.9*
N#CC1=C(C2CC2)CC(c2ccccc2)C(C#N)=C1N (centres undefined)	72	71	39*	81	71
CCOc1ccc(N2C(=O)/C(=C/c3cc(OC)c(OC)c(OC)c3)N(CC(=O)OC)C2=S)cc1	14	62	25*	95	15
O=C(/C=C\c1cn(-c2ccccc2)nc1-c1ccccc1)Nc1nccs1	1.2*	x	x	x	1.6*
Cc1ccc(-n2nnnc2SCC(=O)Nc2ccc3c(c2)COC3=O)cc1C	80	89	95	27*	83
O=C(O)CCC(C(=O)O)n1c(O)c(C2=c3ccccc3=NC2=O)sc1=S (centres undefined)	91	85	93	93	95
O=[N+]([O-])c1cccnc1N1CCC(c2cc(-c3cccc(C(F)(F)F)c3)n[nH]2)CC1	49	3.7*	34*	101	65
SMILES	PTEN del growth	HUVEC inhibit	H69AR inhibit	Lung fibro prol	HCT116 bCat-KO
Cc1ccc(S(=O)(=O)N2CCOCC2)cc1N/N=C(\C#N)c1nc2ccccc2[nH]1	53	x	x	x	57
O=C(/C=C/Sc1ccccc1)c1ccccc1	1.4*	45	2.2*	8.3*	2.1*
COC(=O)c1ccc2c(c1O)C(=O)c1ccccc1C2=O	2.8*	x	x	x	4.5*
CCOc1ccc(-c2[nH]ncc2Oc2cccc(OC)c2)c(O)c1	90	69	18*	93	87
N=c1c2c(-c3ccccc3)c(-c3ccccc3)n(Cc3ccco3)c2ncn1Cc1ccco1	1.4*	2.7*	1.4*	x	1.5*
CC(=O)Nc1cccc(C(=O)/C=C/c2cccs2)c1	1.6*	x	x	x	1.5*
CN1Cc2cc(C(=O)c3cc(Cl)cc(CSc4ncccn4)c3O)cnc2NC1=O	22	52	25*	51	22
O=C(CC1(O)C(=O)N(Cc2ccc3c(c2)OCO3)c2ccccc21)c1ccccc1 (centres undefined)	13	84	14*	x	15
COc1cccc(C(=O)N/N=C(/c2ccccc2)c2ccccn2)c1	1.9*	x	x	x	5.0*
CCc1nc(SCc2nc3ccccc3[nH]2)c2oc3ccccc3c2n1	48	79	40*	90	69
COc1ccc(S(=O)(=O)N2CCC(C(=O)N3CCc4ccccc4C3)CC2)cc1Cl	79	79	41	95	96
CC(C)=NOc1cc(NC(=O)CCl)cc([N+](=O)[O-])c1	3.0*	x	x	x	3.3*
Nc1nc(-c2ccco2)c(-c2ccco2)s1	106	88	97	x	112
O=C(N/N=C/c1ccc2c(c1)OCO2)c1cc(-c2ccccc2)nc2ccccc12	92	x	x	x	95
CC12CC(c3ccccc3O1)N(C(=O)c1ccco1)C(=S)N2c1ccc(F)cc1 (centres undefined)	55	60	6.4*	87	66
O=C(N1CCOCC1)N1CCN(CC(O)COc2ccc3ccccc3c2)CC1 (centres undefined)	79	86	94	94	90
COc1cc(OC)c(C2=NOC(C(=O)NCc3ccc4c(c3)OCO4)C2)cc1Cl (centres undefined)	60	60	22*	92	64
CC(=O)NC1=NN(C(C)=O)C(c2sccc2C)S1 (centres undefined)	93	97	103	100	100
N=c1n(CCN2CCCCC2)c2ccccc2n1CC(O)c1ccc(Cl)c(Cl)c1 (centres undefined)	1.1*	x	x	x	0.9*
O=C(Nc1nc2ccccc2n1CCOc1ccccc1)c1ccco1	15	74	42	65	16
COc1ccc(OC)c(C(=O)COC(=O)c2ccc(C)o2)c1	96	99	92	98	89
CCOC(=O)c1c(C)oc2c(CC(=O)c3ccccc3)c(Cl)c(O)c(O)c12	63	x	x	x	56
CCOc1cccc2cc(C(=O)Nc3nccs3)c(=O)oc12	92	x	x	x	95
CC12CNCC(C)(CN(C(c3ccccc3)c3ccccc3)C1)C2	57	88	50	87	54
O=C(Nc1nnc(-c2ccc3c(c2)CCCC3)o1)c1ccc(Cl)cc1Cl	52	29*	52	89	50
SMILES	PTEN del growth	HUVEC inhibit	H69AR inhibit	Lung fibro prol	HCT116 bCat-KO
Cc1cccc(OCCNC(=O)c2cncc(Br)c2)c1	88	x	x	x	93
CN1/C(=C\C(=O)c2cccs2)C(C)(C)c2ccccc21	84	x	x	x	85
CCCNC(=S)N1CCC(c2nc3cc(C)c(C)cc3[nH]2)CC1	89	x	x	x	89
CCCCCCOc1ccc(NC(=O)CC2C(=O)N(CC)C(=S)N2Cc2ccco2)cc1 (centres undefined)	18	x	x	x	18
CCN(CCCCCN(C)C)Cc1cc2ccccc2o1	88	x	x	x	80
Cc1nc(-n2[nH]c3c(c2=O)CCCC3)[nH]c(=O)c1Cc1ccccc1	3.2*	x	x	x	5.3*
COc1ccc(NC(=S)Nc2cccc(S(=O)(=O)N3CCCCC3)c2)cc1	80	x	x	x	74
O=C(NCc1ccccc1)[C@@H]1C[C@H]1[C@@H](NP(=O)(c1ccccc1)c1ccccc1)c1ccccc1	76	x	x	x	84
O=C(CO/N=C/c1cccc([N+](=O)[O-])c1)Nc1ccc2ccccc2c1	104	89	68	108	96
CCOC(=O)COc1ccc(S(=O)(=O)Nc2ccc3c(c2)OCO3)cc1	99	41	100	63	112
